How the values were obtained:
[1] = biological target: T1, Adrenergic receptor alpha-2 (Homo sapiens, UniProt P08913+P18825+P18089); assay: (§1) Compound was tested for its ability to displace [3H]clonidine form alpha-2 adrenergic receptor site in guinea pig cerebral cortical membranes.; parameters: species or system Cavia porcellus; conditions: target entry is the homologue from another species
T1 sequence (P08913 whole entry): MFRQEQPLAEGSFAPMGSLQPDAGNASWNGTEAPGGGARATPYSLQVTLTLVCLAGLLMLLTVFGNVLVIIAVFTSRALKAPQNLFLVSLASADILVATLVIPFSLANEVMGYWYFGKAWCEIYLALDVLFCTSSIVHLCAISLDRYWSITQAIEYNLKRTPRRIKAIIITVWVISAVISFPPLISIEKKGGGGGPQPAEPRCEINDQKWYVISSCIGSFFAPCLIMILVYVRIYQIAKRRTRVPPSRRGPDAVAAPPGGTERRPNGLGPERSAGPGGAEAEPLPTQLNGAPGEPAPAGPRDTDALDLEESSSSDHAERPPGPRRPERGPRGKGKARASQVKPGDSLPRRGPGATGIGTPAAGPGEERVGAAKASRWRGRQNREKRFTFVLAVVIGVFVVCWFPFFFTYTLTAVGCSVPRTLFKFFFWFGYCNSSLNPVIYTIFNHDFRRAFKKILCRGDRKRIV
T1 sequence (P18825 whole entry): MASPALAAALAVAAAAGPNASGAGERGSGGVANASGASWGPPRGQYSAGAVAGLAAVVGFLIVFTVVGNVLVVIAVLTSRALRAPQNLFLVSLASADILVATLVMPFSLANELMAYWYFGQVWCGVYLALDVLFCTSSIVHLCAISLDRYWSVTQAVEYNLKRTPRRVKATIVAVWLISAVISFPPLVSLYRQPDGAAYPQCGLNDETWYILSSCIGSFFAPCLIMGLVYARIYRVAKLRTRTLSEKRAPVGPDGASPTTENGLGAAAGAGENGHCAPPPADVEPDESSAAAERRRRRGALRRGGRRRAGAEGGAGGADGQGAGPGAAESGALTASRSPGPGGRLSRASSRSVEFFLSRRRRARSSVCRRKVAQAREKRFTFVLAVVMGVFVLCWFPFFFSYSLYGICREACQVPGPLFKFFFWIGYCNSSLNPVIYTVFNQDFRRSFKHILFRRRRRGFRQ
T1 sequence (P18089 whole entry): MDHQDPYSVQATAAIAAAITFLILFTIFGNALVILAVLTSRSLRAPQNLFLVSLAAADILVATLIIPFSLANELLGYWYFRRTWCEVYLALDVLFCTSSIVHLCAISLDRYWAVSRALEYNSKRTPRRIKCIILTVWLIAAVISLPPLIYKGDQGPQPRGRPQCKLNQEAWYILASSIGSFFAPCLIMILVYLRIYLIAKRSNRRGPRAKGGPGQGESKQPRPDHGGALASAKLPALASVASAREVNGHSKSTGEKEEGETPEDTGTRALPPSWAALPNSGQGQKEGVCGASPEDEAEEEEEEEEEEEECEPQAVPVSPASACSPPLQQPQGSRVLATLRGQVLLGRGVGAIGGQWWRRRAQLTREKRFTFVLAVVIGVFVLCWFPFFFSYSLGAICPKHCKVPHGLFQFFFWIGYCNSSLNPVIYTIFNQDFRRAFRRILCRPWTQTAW
Method in brief: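 Guinea pig (male Hartley) cerebral cortex membranes in 50 mM Tris-HCl pH 7.4. Ki from IC50 by Cheng-Prusoff; 3–5 experiments or one in triplicate.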

Cavia porcellus [2] = organism: Cavia porcellus; assay: Stimulation of [3H]phosphatidylinositol turnover in synaptoneurosomes at a concentration of 100 uM; assay type: functional
Method in brief: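 Nonfiltered guinea pig cortical synaptoneurosomes prelabeled 60 min at 37 °C with 1 μM [3H]inositol in Krebs–Henseleit buffer under O2/CO2 (95:5). Washed, resuspended with 10 mM LiCl (~1 mg protein/tube). Agonist at 100 μM, 90 min at 37 °C. Stopped by centrifugation, TCA extraction; [3H]inositol phosphates measured in supernatant.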

[3] = Compound was tested for its ability to displace [3H]WB-4101 form alpha-1 adrenergic receptor site in guinea pig cerebral cortical membranes.; parameters: species or system Cavia porcellus
Method in brief: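 Guinea pig (male Hartley) cerebral cortex membranes in 50 mM Tris-HCl pH 7.4, ~0.9–1.2 mg protein/mL. […] Ki from IC50 by Cheng-Prusoff; 3–5 experiments or one in triplicate.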

[4] = Compound was tested for its ability to displace [3H]-prazosin form alpha-1 adrenergic receptor site in guinea pig cerebral cortical membranes.; parameters: species or system Cavia porcellus
Method in brief: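 Guinea pig (male Hartley) cerebral cortex membranes, homogenised and washed in 50 mM Tris-HCl pH 7.4, ~0.9–1.2 mg protein/mL. 0.5 nM [3H]prazosin (Kd 0.5 nM), 30 min at 30 °C; nonspecific with 10 μM phentolamine. Ki from IC50 by Cheng-Prusoff; 3–5 experiments or one in triplicate.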

Cavia porcellus [5] = organism: Cavia porcellus; assay: Compound was evaluated for its agonist potency by measurement of potentiation of 2-chloroadenosine stimulation of cyclic AMP accumulation in guinea pig cerebral cortical synaptoneurosomal preparations.; assay type: functional
Cavia porcellus [6] = organism: Cavia porcellus; assay: Compound was evaluated for its agonist potency by measurement of contraction of guinea pig aortic strips; assay type: functional; conditions: Aorta
Method in brief: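 Cumulative concentration-response, 3–200 μM in 2–3-fold steps. Isometric tension recorded; EC50 = concentration giving half of maximal contraction to supramaximal (-)-NE (30–50 μM), measured before and after each curve.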

[7] = biological target: T1, Adrenergic receptor alpha-2; assay: as §1; parameters: species or system Cavia porcellus; conditions: target entry is the homologue from another species; remark: listed apart in the source
Method in brief: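 Guinea pig (male Hartley) cerebral cortex membranes in 50 mM Tris-HCl pH 7.4. […] Ki from IC50 by Cheng-Prusoff; 3–5 experiments or one in triplicate.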

SMILES | Ki [1] [µM] | Control (Cavia porcellus [2]) [%] | Ki [3] [µM] | Ki [4] [µM] | EC50 (Cavia porcellus [5]) [µM] | EC50 (Cavia porcellus [6]) [µM] | Ki [7] [µM]
CNCC(O)c1cccc(O)c1F (racemic) | 1.2 | 134 | 6.6 | 17 | 40 | 105 | 
CNCC(O)c1cc(O)ccc1F (racemic) |  | 162 | 1.3 | 2.1 | 4 | 11 | 0.23
CNCC(O)c1ccc(F)c(O)c1 (racemic) |  | 136 | 3.7 | 10 | 35 | 39 | 1
CNC[C@H](O)c1cccc(O)c1 [PHENYLEPHRINE] |  | 161 | 2.5 |  | 26 | 27 | 
